Laboratory results taken from the RNAGym collection of RNA variant scans (doi:10.1126/science.aae0568).
This sample holds only a part of the variants without activity.

B1: tRNA (parent)
chain: GUUCCGUUGGCGUAAUGGUAACGCGUCUCCCUCCUAAGGAGAAGACUGCGGGUUCGAGUCCCGUACGGAACG

Variants of: B1
Experiment: yeast fitness relative to wild type (ratio to wild type); higher = fitter; tRNA-Arg(CCU), competitive growth, 37 C, YPD
Procedure, shortened: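 The tRNA-Arg(CCU) gene variants were made by chemical synthesis with a 3% per-site mutation rate at 69 sites and inserted at the native genomic locus of Saccharomyces cerevisiae. After pooling, the strains were competed in YPD at 37°C for 24 hours in six parallel replicates. Gene amplicons from the start population and each end population were read by 100-nucleotide paired-end sequencing, and Darwinian fitness relative to wild type was taken from genotype frequency changes. Genotypes needed ≥ 100 starting reads, and estimates < 0.5 were set to 0.5.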

Variant | yeast fitness
A14G C27U C55A | 0.56
A14G C29A | 0.581
A14G C29G A37G | ≤ 0.5
A14G C29G A43U C46U | ≤ 0.5
A14G C29G C31U C55U A69C | ≤ 0.5
A14G C29G C62U | 0.573
A14G C29G U47G G58A | ≤ 0.5
A14G C29U A45U | 0.626
A14G C29U A57C | ≤ 0.5
A14G C29U A65G | 0.555
A14G C29U C31U C33U | 0.543
A14G C29U C62U A70U | 0.536
A14G C29U G41A G63A | ≤ 0.5
A14G C29U G41A U54G A69U | 0.621
A14G C30A A45G C60G | 0.668
A14G C30A C34A A43C C62U G63A | ≤ 0.5
A14G C30A C34G C62U | ≤ 0.5
A14G C30A G50A G51A A69G | ≤ 0.5
A14G C30G A36C | 0.525
A14G C30G A36C A69U | ≤ 0.5
A14G C30G A42U A45G A69U | ≤ 0.5
A14G C30G A57G | ≤ 0.5
A14G C30U A42G A57U | ≤ 0.5
A14G C30U A43C G52A | ≤ 0.5

Variant | yeast fitness
A14G C30U C46U G50A | 0.602
A14G C31A | 0.752
A14G C31A C46U G56C A69U | ≤ 0.5
A14G C31A U47C A70U | ≤ 0.5
A14G C31G A37U | 0.533
A14G C31G A37U A65U | 0.529
A14G C31G A45G G56U | ≤ 0.5
A14G C31G A45U C62U | 0.669
A14G C31G A69C | 0.652
A14G C31G C33U G38C G58C C66G | ≤ 0.5
A14G C31G C33U G38C G58C G67U | ≤ 0.5
A14G C31G C46G | 0.577
A14G C31G G58A | ≤ 0.5
A14G C31G U54G A57C C62U | ≤ 0.5
A14G C31U | 0.932
A14G C31U A42U A69U | 0.544
A14G C31U C49A | ≤ 0.5
A14G C31U C49U | 0.809
A14G C31U C55A | 0.552
A14G C31U C55A A70G | ≤ 0.5
A14G C31U C55A G67A A70G | ≤ 0.5
A14G C33A | 0.516
A14G C33G | ≤ 0.5
A14G C33U | 0.616

Variant | yeast fitness
A14G C33U A40U C62G | 0.68
A14G C33U A43G | ≤ 0.5
A14G C33U G38A C55U | ≤ 0.5
A14G C33U U47A G51C C62U | 0.514
A14G C34A A69C | 0.605
A14G C34A C49U G51C C61U | ≤ 0.5
A14G C34A C60A | ≤ 0.5
A14G C34A G38C | 0.676
A14G C34A G38C G48A A69C | ≤ 0.5
A14G C34G | 0.608
A14G C34G A43C | 0.591
A14G C34G A43C A65G | 0.558
A14G C34G A43C A70G | ≤ 0.5
A14G C34G C61A | ≤ 0.5
A14G C34U A40G | 0.541
A14G C34U C66U A70U | ≤ 0.5
A14G C46A A57G | 0.743
A14G C46G | 0.989
A14G C46G A69U | 0.861
A14G C46G C62U | 0.725
A14G C46G G51C | ≤ 0.5
A14G C46U G50C C55U A57U C62G | 0.571
A14G C49A C61U C62G | ≤ 0.5
A14G C49G | 0.815

Variant | yeast fitness
A14G C49G A57G | 0.557
A14G C49G C66U | 0.526
A14G C49U | 0.908
A14G C49U U54C | ≤ 0.5
A14G C49U U64A | 0.537
A14G C55A | ≤ 0.5
A14G C55U | 0.553
A14G C55U A69U | ≤ 0.5
A14G C60A | 0.523
A14G C60G | 0.507
A14G C61A A69C | ≤ 0.5
A14G C61U A70U | 0.835
A14G C62A | 0.533
A14G C62G G68A | ≤ 0.5
A14G C62U G68C | ≤ 0.5
A14G C66G | 0.761
A14G G17A | 0.735
A14G G17A A37G | 0.536
A14G G17A A37U A43U C62G | ≤ 0.5
A14G G17A A37U C62G | ≤ 0.5
A14G G17A C34U C55G | ≤ 0.5
A14G G17C C24U A69U | ≤ 0.5
A14G G17C C24U C49U A69U | ≤ 0.5
A14G G17C C55A | ≤ 0.5

Variant | yeast fitness
A14G G17C G39A | ≤ 0.5
A14G G17C G58C | ≤ 0.5
A14G G18A A21U U26C G48A | ≤ 0.5
A14G G18A C30U | 0.809
A14G G18A U26A | ≤ 0.5
A14G G18A U26A A70C | ≤ 0.5
A14G G18A U32A G44A A65C | ≤ 0.5
A14G G18C | 0.559
A14G G18C A21U C29G C66U | ≤ 0.5
A14G G18C C24G U28C C30U G48C U53A | 0.665
A14G G18C C29G C34U A45C | ≤ 0.5
A14G G18C C29G G56C | ≤ 0.5
A14G G18C C31A A69U | ≤ 0.5
A14G G18C G50C | ≤ 0.5
A14G G18C G52C C55A | ≤ 0.5
A14G G23A | 0.559
A14G G23A A40U A42C G58C | ≤ 0.5
A14G G23A C27G | ≤ 0.5
A14G G23A C29G G68C | ≤ 0.5
A14G G23A C34A | ≤ 0.5
A14G G23A G38C C46U | 0.621
A14G G23A U35C A37C | 0.5
A14G G23C | 0.692
A14G G23C C27A | ≤ 0.5

Variant | yeast fitness
A14G G23C C27A G51A | ≤ 0.5
A14G G23C C29A | ≤ 0.5
A14G G25A | 0.856
A14G G25A A40U C49U C60A G63A | ≤ 0.5
A14G G25A A69U | 0.77
A14G G25A C30A A42C | ≤ 0.5
A14G G25A C30A G52C | 0.548
A14G G25A C46G A57C | ≤ 0.5
A14G G25A U32A | 0.56
A14G G25C | 0.976
A14G G25C C31U | 0.692
A14G G25C G51C C60U G67A | ≤ 0.5
A14G G38A A43G | ≤ 0.5
A14G G38C A57G A70G | ≤ 0.5
A14G G38C A65C | ≤ 0.5
A14G G39C | 0.678
A14G G39C A70U | 0.717
A14G G39C C55A A65G | ≤ 0.5
A14G G39C G68A A70U | ≤ 0.5
A14G G39C U47C | ≤ 0.5
A14G G41A | 0.981
A14G G41A U47A | 0.591
A14G G44A | 0.894
A14G G44A A57U | 0.576

Variant | yeast fitness
A14G G44A C46A G52A C66U | ≤ 0.5
A14G G44A G67C | ≤ 0.5
A14G G44C | 0.928
A14G G48A | 0.868
A14G G48A C61A G68U | ≤ 0.5
A14G G48A G68A | ≤ 0.5
A14G G48C C62U | 0.654
A14G G48C G50A | 0.546
A14G G48C U64C | 0.715
A14G G48C U64G | 0.503
A14G G50A | 0.907
A14G G50C A69U | ≤ 0.5
A14G G50C C66U | ≤ 0.5
A14G G52A G56C A65G | ≤ 0.5
A14G G52C A70U | ≤ 0.5
A14G G56A | 0.805
A14G G56A G67C | ≤ 0.5
A14G G58A A65U | 0.782
A14G G58C | 0.989
A14G G58C A65C | 0.593
A14G G63C | 0.78
A14G G67C | 0.763
A14G G68C | 0.78
